The source of these data is the array DNA melting data of Ke et al. (doi:10.1101/2024.01.08.574731).

Series [1] in a line: melting temperature; fluorescence melt of hairpins on a sequencing array, two-state fit, raised by 9.35 °C to match UV melts. The conditions noted are these: sodium 0.088 M. In outline: (§1)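 Cy3 signals were normalised both to pre-quench Cy3 and to control constructs. They came from library hairpins carrying annealed Cy3 and quencher oligos on a sequenced MiSeq flow cell, imaged in 50 mM Na-HEPES pH 8.0, 25 mM NaCl, in 2.5 °C steps up to 60 °C. Bootstrapped two-state fits gave melting temperature and folding enthalpy, and four replicates were combined by inverse variance. Fitted temperatures were then raised by 9.35 °C to match UV melts.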

Series [2] in a line: folding enthalpy; higher = less favourable; fluorescence melt of hairpins on a sequencing array, two-state fit. The conditions noted are these: sodium 0.088 M. In outline: as §1

Consider GAAGCAGGAAACTGCTCC (.(((((....))))).), for which the Tm in series [1] came out at 41.3 °C. Further, the folding enthalpy in series [2] was -12.6 kcal/mol.
Taken in the same sequence, the figures for GATCGGCCTTCCGATC ((((((....)))))) were 56.1 °C and -41.3 kcal/mol.
In the same order, the values of GAAGACGAAAGTCATTC ((((((....))).))) are 31.4 °C and -14.1 kcal/mol.
As to GGATTCTCGAAAGAGTCC (((..(((....)))))), the Tm in series [1] was found to be 33.5 °C. In addition, the folding enthalpy in series [2] was -22.7 kcal/mol.
In the same order, the values of GTATTCGGAAACGAATAC (((((((....))))))) are 56.8 °C and -48.2 kcal/mol.
In the same order, the values of GCCGAGCGAAAGCGCCGC ((.(.((....)).).)) are 41.9 °C and -12 kcal/mol.
In the same order, the values of GTGCCCACGAAAGTGCAC (((..(((....)))))) are 44.9 °C and -15.5 kcal/mol.
Consider GGCTGACGAAAGTCCGCC (((.(((....))).))), for which the Tm in series [1] came to 58.6 °C. Also, in series [2], the folding enthalpy is -36.6 kcal/mol.
Taken in the same sequence, the figures for GATCCCTGATGGGATC ((((((....)))))) were 59.8 °C and -41.1 kcal/mol.
For GACTGCGAAAGCAGAGTC ((((((....)))..))), the Tm in series [1] was 45.1 °C. Further, the folding enthalpy in series [2] was -11.8 kcal/mol.
In the same order, the values of GCCAAGTCGAAAGACGGC (((..(((....)))))) are 52.7 °C and -25.6 kcal/mol.
In the same order, the values of GGTAGCCCGAAAGGGACC (((..(((....)))))) are 33.6 °C and -12.6 kcal/mol.
In the same order, the values of GACAGACGAAAGTCGGTC (((.(((....))).))) are 59.6 °C and -36.2 kcal/mol.
With GGAATCGAAAGATTTTCC ((((((....)))..))), the Tm in series [1] was 27.8 °C. Moreover, the folding enthalpy in series [2] is -17.7 kcal/mol.
Take GCTATGCGAAAGCTGAGC (((..((....))..))): the Tm in series [1] turned out to be 47.4 °C. The folding enthalpy in series [2] was -21.9 kcal/mol.
Consider GCATGACGAAAGTCGTGC (((.(((....))).))), for which the Tm in series [1] was found to be 63.6 °C. Moreover, the folding enthalpy in series [2] is -42 kcal/mol.
As for GGATTCCGAAAGGATTCC (((.(((....))).))), the Tm in series [1] came out at 49.7 °C. In series [2], the folding enthalpy was -35.8 kcal/mol.
Taken in the same sequence, the figures for GAACATGGAAACATGCTC ((.((((....)))).)) were 35.3 °C and -26.5 kcal/mol.
In the case of GGGTCACGAAAGTGCCC (((.(((....)))))), in series [1], the Tm turned out to be 58.5 °C. Also, in series [2], the folding enthalpy is -39.9 kcal/mol.
Take GTGGCCGGAAACGGTCAC (((.(((....))).))): the Tm in series [1] stood at 66.1 °C. Besides, the folding enthalpy in series [2] was -37.2 kcal/mol.
GGCACCTCGAAAGAGGCC (((..(((....)))))): the Tm in series [1] stood at 38.2 °C. Also, in series [2], the folding enthalpy is -12.2 kcal/mol.
As to GATCCCCCGGGGGATC ((((((....)))))), the Tm in series [1] was 66 °C. Further, the folding enthalpy in series [2] is -41.4 kcal/mol.
In the same order, the values of GTAGATCGAAAGATTAC (((.(((....)))))) are 29.3 °C and -13.5 kcal/mol.
Taken in the same sequence, the figures for GGGTTCGCGAAAGCGCCC (((..(((....)))))) were 43.6 °C and -15.3 kcal/mol.
In the same order, the values of GCGACTGCTCGC ((((....)))) are 50.4 °C and -16.5 kcal/mol.
As to GCAACACCGAAAGGTTGC (((..(((....)))))), in series [1], the Tm was determined as 49.8 °C. In addition, the folding enthalpy in series [2] is -22.6 kcal/mol.
For the sequence GGGTACGGAAACGTGCTC (.(.(((....))).).), the Tm in series [1] was 43.1 °C. In addition, in series [2], the folding enthalpy is -21.5 kcal/mol.
Taken in the same sequence, the figures for GATCCTACCAAGGATC ((((((....)))))) were 53.2 °C and -38.1 kcal/mol.
In the case of GTACGACGAAAGTCTAC (((.(((....)))))), in series [1], the Tm is 37.2 °C. Also, in series [2], the folding enthalpy was -19.7 kcal/mol.
With GCATTCGAAAGAACTGC ((((((....))).))), the Tm in series [1] is 34.9 °C. The folding enthalpy in series [2] is -28.2 kcal/mol.
In the same order, the values of GATCTACCACTAGATC ((((((....)))))) are 39.7 °C and -30.6 kcal/mol.
In the same order, the values of GCAGTGCGAAAGCCTTGC (((..((....))..))) are 47.6 °C and -15.2 kcal/mol.
In the same order, the values of GACATTGGAAACAGTGTC ((((.((....)).)))) are 42.6 °C and -33.1 kcal/mol.
On to GATTCGCGAAAGCGTATC (((.(((....))).))), for which the Tm in series [1] came out at 48.8 °C. The folding enthalpy in series [2] is -20.6 kcal/mol.
In the same order, the values of GAGCGCGAAAGCGGACTC ((((((....)))..))) are 52.3 °C and -13.7 kcal/mol.
Taken in the same sequence, the figures for GAATCGGGAAACCGATTC (((((((....))))))) were 63.6 °C and -40.8 kcal/mol.
For the sequence GCCCAGCGAAAGCTAAGC ((..(((....)))..)), the Tm in series [1] was determined as 27.7 °C. The folding enthalpy in series [2] was -9.29 kcal/mol.
